Screening results deposited in PubChem BioAssay by several laboratories.
STAT1 blocker: reduces IFN-gamma driven STAT1 reporter signal. actives 0.35% (n = 200,000). inhibition, % at 5.5 µM. NIH 3T3 STAT1-luciferase reporter, luminescence. AID 920;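 active = inhibition above a set limit, the mean inhibition across all tested compounds plus 3 SD, cut at about 34% in these data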;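 also: 0% = IFN-gamma with DMSO and 100% = IFN-gamma with 300 µM nifuroxazide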
PPC-1+TRAIL kill: PPC-1 cancer cell killing with TRAIL present | PPC-1 cells + TRAIL, ATPLite viability luminescence | cell killing (% activity), % at 4 µM or 5 µM | actives 0.41% (n = 220,000) | AID 1443;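 active = cell killing above 50% in the first pass at 4 µM, then a duplicate retest at 5 µM averaging 50% or more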;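 also: plate controls were cells with TRAIL plus DMSO for no effect and medium-only wells lacking cells for full effect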
STAT3 inh: reduces IL-6 driven STAT3 reporter signal | U3A cells, IL-6 STAT3-luciferase reporter, luminescence; host cell line lacks STAT1 | inhibition, % at 5.5 µM | actives 0.89% (n = 190,000) | AID 862;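 active = inhibition above the mean inhibition across all screened compounds plus 3 SD, cut at about 44% in these data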;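 also: 0% = DMSO only wells and 100% = 100 µM nifuroxazide control wells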
TRAIL sens C8: caspase-8 TRAIL sensitization. NB7+C8 cells + TRAIL, ATPlite viability luminescence. inhibition (viability loss, TRAIL sensitization), % at 10 µM. actives 1% (n = 360,000). AID 624354;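 active = compounds causing at least 50% loss of cell viability in the single-dose screen, relative to plate controls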
STAT3 act-1: activators of IL-6 induced STAT3 signaling. actives 0.91% (n = 190,000). activation (% of control), % at 5.6 µM. AID 871. U3A cells, IL-6 STAT3-luciferase reporter, luminescence; 100% = signal with IL-6 EC80 alone;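 active = activation above the screen-wide mean of compound activation plus 3 SD, cut at about 130% in these data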;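 also: 0% = background luminescence of wells with medium and substrate only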
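system = STAT3-luciferase reporter U3A cells | reagent = IL-6 stimulus at 33 ng/mL final | timing = 1 h compound pre-exposure, 6 h IL-6 stimulation, 37 °C | measured by = luminescence | evaluation = % activation versus median of IL-6-stimulated wells | control set = IL-6-only wells as 100% reference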
STAT3 act-2: confirmation of STAT3 signaling activators; shares compounds with STAT3 act-1; U3A STAT3-luciferase reporter, IL-6 potentiation, luminescence; U3A cells lack STAT1; 100 means same as IL-6 alone; potentiation (% of control), % at 5.7 µM; actives 64% (n = 1,200);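 active = percent activation of the STAT3 luciferase reporter above a set limit taken from the earlier primary screen, cut at about 130% in these data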;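 also: 0% = background signal of medium plus substrate and 100% = median of IL-6 with DMSO wells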
NFkB act 2: activates NF-kappaB, counter-screen to STAT3 activators; shares compounds with STAT3 act-1; human cells, NF-kappaB reporter activation; activation (% of control), % at 5.7 µM; actives 11% (n = 1,200); in the data active = activation above about 120%;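 also: reporter induced by TNF-alpha stimulation; 100% = median of stimulated DMSO wells and 0% = no signal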
STAT1 act STAT3c: activates STAT1, counter-screen to STAT3 activators | shares compounds with STAT3 act-1 | NIH 3T3 STAT1-luciferase reporter, IFN-gamma, luminescence | activation (% of control), % at 5.7 µM | actives 13% (n = 1,200) | AID 1318;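 active = activation above the solvent-only control well mean plus 3 SD, set per screening run, cut at about 120% in these data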;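 also: 100% = IFN-gamma with DMSO median signal so 100% means no change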
* marks the source's active call; other numbers are inactive results; i = inactive; . = not tested or not shown; + = active, no number. Sampled rows, rich in hits. Any-hit rate of the full collection: about 1.8%.

SMILES	STAT1 blocker	PPC-1+TRAIL kill	STAT3 inh	TRAIL sens C8	STAT3 act-1	STAT3 act-2	NFkB act 2	STAT1 act STAT3c
O=C(c1ccc(F)cc1)N1CCN2C(=O)c3ccccc3C12c1ccc(Cl)cc1 (stereo not given)	27	16	-97	3	204*	146*	116	97
COCCCNC(=O)c1cccc2c(-c3cccc(C(N)=O)c3)coc12	.	.	.	-26	.	.	.	.
CCOC(=O)N1N=C(c2ccc(OC)cc2)CC1(O)C(F)(F)F (stereo not given)	-19	30	13	10	90	.	.	.
Cc1ccc2c(c1)COc1c3ccc(C(=O)NCCO)cc3nn1-2	.	23	.	32	.	.	.	.
CC1(C)CC(=O)C2=C(C1)N(c1ccccc1C#N)C(N)=C(C#N)C2c1cccs1 (stereo not given)	2	29	-46	2	140*	149*	112	106
Cc1ccsc1C(=O)N1CCCCCC1(C)C(=O)NCC(C)C (stereo not given)	.	.	.	-7	.	.	.	.
O=C(CSc1nc2c([nH]c3ccccc32)c(=O)n1-c1ccc(F)cc1)NCc1ccco1	14	25	-40	10	142*	119	94	87
COc1cc2c(cc1OC)CN(CC(=O)Nc1ccccc1C#N)CC2	4	4	-64	-3	159*	138*	104	94
COc1cccc(-c2nc(NC(C)(C)C)c3ccccc3n2)c1O	5	11	-46	0	143*	129	106	103
CCn1c(C)c(/C=N/Nc2nc3ccccc3s2)c2ccccc21	-19	24	-45	-2	136*	132	104	114
Cn1c(O)c(N=Nc2ccc(F)cc2)c2ccccc21	0	26	-54	3	152*	165*	104	98
CCc1ccccc1Nc1nc(N)nc(COC(=O)c2cccn2C)n1	-9	13	-44	13	147*	150*	110	125*
O=C(Nc1ccc2c(c1)oc1ccc(S(=O)(=O)N3CCCC3)cc12)C1CC1	-1	21	-60	7	154*	94	103	102
O=C1CC(Nc2ccc3ccccc3c2)C(=O)N1Cc1ccccc1 (stereo not given)	-5	-1	-36	8	138*	135*	104	103
CCOC(=O)C(C(=O)Nc1nc2ccccc2s1)C1CCCCC1 (stereo not given)	-4	12	-49	32	143*	124	109	100
O=[N+]([O-])c1ccc(Cl)c(S(=O)(=O)Nc2ccc(-c3ccc(N4CCOCC4)nn3)cc2)c1	.	.	.	7	.	.	.	.
CCOC(=O)C1=C(CSc2nc(-c3ccccc3)ccc2C#N)OC(N)=C(C#N)C1c1cccnc1 (stereo not given)	-8	-8	-48	-10	137*	129	120	117
O=S(=O)(Nc1ccc2cn[nH]c2c1)c1ccc(Cl)cc1	.	.	.	-1	.	.	.	.
O=C1CCCC(O)=C1Sc1cc(Cl)c(Cl)cc1Cl	.	.	.	-23	.	.	.	.
O=C(O)c1ccc(CSc2nnc(-c3ccccc3Br)o2)cc1	.	.	.	8	.	.	.	.
COc1ccc(-c2cc3c(=O)n(CC(=O)NCc4ccc(Cl)cc4)ncn3n2)cc1	.	.	.	11	.	.	.	.
COc1ccccc1C(=O)NCCC(=O)Nc1nc2ccccc2[nH]1	.	.	.	-6	.	.	.	.
Cc1ccc(Sc2c(C=O)c3ccccc3n2C)cc1	11	5	-63	-2	157*	128	81	87
Cc1cc(C)c(S(=O)(=O)c2ccc(C(C)(C)C)cc2)c(Cl)n1	.	.	.	3	.	.	.	.
CCN(C(=O)COC(=O)CSc1ccc(F)cc1)c1c(N)n(Cc2ccccc2)c(=O)[nH]c1=O	.	.	.	-15	.	.	.	.
SMILES	STAT1 blocker	PPC-1+TRAIL kill	STAT3 inh	TRAIL sens C8	STAT3 act-1	STAT3 act-2	NFkB act 2	STAT1 act STAT3c
COc1ccccc1C(=O)NNC(=S)Nc1ccccc1	5	27	-34	5	139*	146*	102	92
CCOC(=O)C1=CCN(S(=O)(=O)c2ccccc2C)C1c1ccc(Cl)c(Cl)c1 (stereo not given)	.	.	.	0	.	.	.	.
Cc1ccsc1/C=N/N=C1\C(=O)Nc2ccccc21	-21	16	2	-8	100	.	.	.
CC(C)NC(=O)NC(=O)COC(=O)/C=C/c1ccccc1[N+](=O)[O-]	29	7	-55	4	147*	159*	111	80
CCN(CC)S(=O)(=O)c1cccc(-c2nnc(SCc3nc4ccccc4s3)o2)c1	-13	17	-46	2	139*	122	111	115
CCC1=Nc2ccccc2NC2=C1C(=O)CCC2	-23	30	-77	6	166*	160*	119	123*
COc1ccc(NC(=O)COc2ccc(-c3nn(C)c(=O)c4ccccc34)cc2)cc1	-9	8	14	5	94	.	.	.
Cc1ccc(S(=O)(=O)N2CCC(C(=O)NCCc3ccccc3)CC2)cc1	0	-5	13	-4	94	.	.	.
CCCCCCC(=O)Nc1nc(C)c(-c2csc(Nc3ccc(Cl)cc3)n2)s1	20	5	-35	26	136*	126	108	94
OC(c1ccccc1)c1nc(-c2cncnc2)cs1 (stereo not given)	.	.	.	-17	.	.	.	.
CCn1cc([N+](=O)[O-])c(C(=O)N2N=C(c3ccc4ccccc4c3)CC2c2ccccc2O)n1 (stereo not given)	-8	11	-58	12	151*	138*	102	102
CCOC(=O)c1ccc(NC2=CC(=O)C(=O)c3ccccc32)cc1	0	-3	-46	94*	144*	128	107	102
C(=N\Nc1ncnc2sc3c(c12)CCC3)/c1cccs1	8	30	-59	47	152*	142*	110	95
COc1cccc2cc3c(=O)n(-c4ccccc4)nc-3oc12	3	28	-45	-8	141*	110	98	98
COc1cc2c(cc1NC(=O)c1ccncc1)oc1ccccc12	-18	-16	-60	5	155*	137*	105	120
CC1CCCC(NC(=O)c2ccc(COc3ccccc3)o2)C1C (stereo not given)	.	.	.	-12	.	.	.	.
O=C(Nc1c(Cl)cc(Cl)cc1-c1nc2ccccc2s1)c1ccc(Br)o1	11	1	-52	2	139*	115	101	71
CCCCC(=O)c1c(O)c2ccccc2oc1=O	2	20	0	-9	103	.	.	.
CC(=O)c1c(C)[nH]c(C(=O)OCc2ccccc2)c1C	-47	15	18	21	87	.	.	.
Cc1nc2sccn2c(=O)c1S(=O)(=O)NCC1CCN(Cc2ccc(Cl)cc2)CC1	.	.	.	26	.	.	.	.
